Assay results pooled from the literature.
Lines come from different studies, so protocols differ. pIC50: −log10 of the molar value.
Cell line: Vero
Effect on: cell growth or viability

SMILES | assay | conditions | measurement | result
O=c1[nH]cc(F)c(=O)[nH]1 | MTT | 72 h | pIC50 | 5.28
Cc1[nH]c(=O)c(CNC(=O)c2ccc(C(F)(F)F)o2)c2c1CCCC2 | MTT | 72 h | IC50 | > 50 µg/mL
C#Cc1cccc(Nc2ncnc3cc(OCCOC)c(OCCOC)cc23)c1 | MTT |  | pIC50 | < 4.52
Nc1nc(N)c(CNCCc2ccccc2F)c(C2CCCCC2)n1 | SRB |  | pIC50 | 4.66
O=[N+]([O-])c1ccc(-c2csc(Nc3ccc4c(O)ncnc4c3)n2)cc1 | MTT |  | pIC50 | < 4.30
CC1(C)N=C(N)N=C(N)N1c1ccc(Cl)cc1 | SRB |  | pIC50 | < 4.00
Nc1ccc(-c2nc3cnccn3c2NC2CCCCC2)cc1 | MTT | 48 h | pIC50 | 4.12
Nc1nc(N)c(CNCCc2ccccc2Cl)c(C2CCCCC2)n1 | SRB |  | pIC50 | 4.68
NC1=NN(c2ccc([N+](=O)[O-])cc2[N+](=O)[O-])C(=O)C1=NNc1ccc(N=Nc2ccccc2)cc1 |  |  | pIC50 | 4.35
Oc1ncnc2cc(Nc3nc(-c4ccc(C(F)(F)F)cc4)cs3)ccc12 | MTT |  | pIC50 | < 4.30
CN(C)c1ccc(-c2nc3cnccn3c2NC(C)(C)C)cc1 | MTT | 48 h | pIC50 | < 4.00
Cc1ccc(C)n1-c1ccc(-c2nnc(-c3c(Cl)cccc3Cl)[nH]2)cc1 | MTT | 72 h | pIC50 | 3.64
Nc1ccc(-c2csc(Nc3ccc4c(O)ncnc4c3)n2)cc1 | MTT |  | pIC50 | < 4.30
Cc1ccc(C)n1-c1ccc(-c2nnc(S)s2)cc1 | MTT | 72 h | pIC50 | 3.66
Nc1nc(N)c(CNCCc2ccc(Cl)c(Cl)c2)c(C2CCCCC2)n1 | SRB |  | pIC50 | 4.68
CC(C)(C)Nc1c(-c2ccc([N+](=O)[O-])cc2)nc2cnccn12 | MTT | 48 h | pIC50 | 4.10
CO[C@H]1/C=C/O[C@@]2(C)Oc3c(C)c(O)c4c(O)c(c(/C=N/N5CCN(C)CC5)c(O)c4c3C2=O)NC(=O)/C(C)=C\C=C\[C@H](C)[C@H](O)[C@@H](C)[C@@H](O)[C@@H](C)[C@H](OC(C)=O)[C@@H]1C | MTT | 48 h | IC50 | > 1000 µg/mL

SMILES | assay | conditions | measurement | result
COc1cccc(CCNCc2c(N)nc(N)nc2-c2ccccc2)c1 | SRB |  | pIC50 | < 4.00
CC(C)(C)Nc1c(-c2ccccc2[N+](=O)[O-])nc2cnccn12 | MTT | 48 h | pIC50 | < 4.00
Cc1ccc(C)n1-c1ccc(-c2nnc(-c3ccc(Br)cc3)[nH]2)cc1 | MTT | 72 h | pIC50 | 3.64
O=[N+]([O-])c1ccc(-c2nc3ccccn3c2NC2CCCCC2)cc1 | MTT | 48 h | pIC50 | 4.07
CCc1nc(N)nc(N)c1-c1ccc(Cl)cc1 | SRB |  | pIC50 | 4.57
Oc1ccc(-c2csc(Nc3ccc4c(O)ncnc4c3)n2)cc1 | MTT |  | pIC50 | < 4.30
Nc1c(-c2ccc([N+](=O)[O-])cc2)nc2ccccn12 | MTT | 48 h | pIC50 | 4.13
Cc1cc(=O)[nH]n1C(=O)c1ccc(-n2c(C)ccc2C)cc1 | MTT | 72 h | pIC50 | 3.70
Nc1nc(N)c(CNCCc2cccc(Cl)c2)c(C2CCCCC2)n1 | SRB |  | pIC50 | 4.64
CN(C)c1ccc(-c2nc3ccccn3c2N)cc1 | MTT | 48 h | pIC50 | 4.15
Oc1ncnc2cc(Nc3nc(-c4ccc(Br)cc4)cs3)ccc12 | MTT |  | pIC50 | < 4.30
NC1=NN(c2ccccc2)C(=O)C1=NNc1ccc(N=Nc2ccccc2)cc1 |  |  | pIC50 | 4.35
Cc1[nH]c(=O)c(CNC(=O)c2ccc([N+](=O)[O-])o2)c2c1CCCC2 | MTT | 72 h | IC50 | > 50 µg/mL
COc1cccc2c1C(=O)c1c(O)c3c(c(O)c1C2=O)C[C@@](O)(C(=O)CO)C[C@@H]3O[C@H]1C[C@H](N)[C@H](O)[C@H](C)O1 | MTT | 48 h | pIC50 | 4.85
Nc1nc(N)c(CNCCc2ccc(Cl)cc2)c(C2CCCCC2)n1 | SRB |  | pIC50 | 4.64
COc1cccc2c1C(=O)c1c(O)c3c(c(O)c1C2=O)C[C@@](O)(C(=O)CO)C[C@@H]3O[C@H]1C[C@H](N)[C@H](O)[C@H](C)O1 | SRB |  | pIC50 | 6.17
